Measurements published in ChEMBL document CHEMBL3352813, “Prostaglandin Derivatives: Nonaromatic Phosphodiesterase-4 Inhibitors from the Soft Coral Sarcophyton ehrenbergi” (J Nat Prod, 2014).
pIC50: −log10 of the molar value.

Tests used:
[1] = target: T1, 3',5'-cyclic-AMP phosphodiesterase 4D (Homo sapiens, UniProt Q08499); assay: Inhibition of human PDE4D2 catalytic domain (86 to 413 amino acids) expressed in Escherichia coli strain BL21 at 10 uM after 15 mins using [3H]-cAMP by liquid scintillation counting
Summary of the method: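 Single-point primary screen of percent inhibition against PDE4D2 at an initial concentration of 10 μM, using [3H]cAMP as substrate and liquid scintillation counting of radioactivity. Enzyme was produced using LB medium. Rolipram served as the reference inhibitor. The method follows the authors' earlier reports.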

[2] = target: T1, 3',5'-cyclic-AMP phosphodiesterase 4D; assay: Inhibition of human PDE4D2 catalytic domain (86 to 413 amino acids) expressed in Escherichia coli strain BL21 after 15 mins using [3H]-cAMP by liquid scintillation counting
Summary of the method: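 IC50 determined against PDE4D2 only for compounds that gave more than 50% inhibition in the 10 μM primary screen. Substrate was [3H]cAMP and read-out was liquid scintillation counting. Enzyme was produced using LB medium. Rolipram served as the reference inhibitor. The method otherwise follows the authors' earlier reports.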

T1 sequence (Q08499 whole entry, the tested form may be a part): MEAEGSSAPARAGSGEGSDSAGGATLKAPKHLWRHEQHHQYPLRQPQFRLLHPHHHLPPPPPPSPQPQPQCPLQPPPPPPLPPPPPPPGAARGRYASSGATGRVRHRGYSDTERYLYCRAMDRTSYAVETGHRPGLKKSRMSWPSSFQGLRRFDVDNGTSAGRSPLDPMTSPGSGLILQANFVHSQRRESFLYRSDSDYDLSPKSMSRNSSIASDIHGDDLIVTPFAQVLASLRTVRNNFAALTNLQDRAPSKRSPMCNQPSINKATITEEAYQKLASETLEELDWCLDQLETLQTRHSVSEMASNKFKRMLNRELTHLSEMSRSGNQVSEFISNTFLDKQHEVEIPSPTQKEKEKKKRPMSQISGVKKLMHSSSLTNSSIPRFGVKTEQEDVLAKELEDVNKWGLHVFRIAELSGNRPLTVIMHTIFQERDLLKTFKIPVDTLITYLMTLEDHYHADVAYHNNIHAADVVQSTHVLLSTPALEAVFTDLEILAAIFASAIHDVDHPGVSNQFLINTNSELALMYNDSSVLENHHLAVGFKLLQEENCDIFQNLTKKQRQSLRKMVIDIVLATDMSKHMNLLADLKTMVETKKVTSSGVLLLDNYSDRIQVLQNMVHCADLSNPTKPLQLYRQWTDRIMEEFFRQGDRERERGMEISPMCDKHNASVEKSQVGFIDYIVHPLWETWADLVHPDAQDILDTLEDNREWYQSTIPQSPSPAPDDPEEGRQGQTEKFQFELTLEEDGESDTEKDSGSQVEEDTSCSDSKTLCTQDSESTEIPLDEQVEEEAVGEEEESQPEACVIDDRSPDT

| inhibition [1] [%] | pIC50 [2] | SMILES |
| --- | --- | --- |
| 57.2 | 4.92 | CCC(=O)CC[C@@H](/C=C/[C@@H]1[C@@H](C/C=C\CCCC(=O)OC)[C@@H](O)C[C@H]1OC(C)=O)OC(C)=O |
| 11.4 | – | CCC(CC[C@H](O)/C=C/[C@@H]1[C@@H](C/C=C\CCCC(=O)OC)[C@@H](OC(C)=O)C[C@H]1OC(C)=O)OC(C)=O (stereo partly specified) |
| 66.5 | 5.43 | CCC(CC[C@@H](/C=C/[C@@H]1[C@@H](C/C=C\CCCC(=O)OC)[C@@H](OC(C)=O)C[C@H]1OC(C)=O)OC(C)=O)OC(C)=O (stereo partly specified) |
| 38.7 | – | CCC(CC[C@@H](/C=C/[C@@H]1[C@@H](C/C=C\CCCC(=O)OC)[C@@H](O)C[C@H]1OC(C)=O)OC(C)=O)OC(C)=O (stereo partly specified) |
| 94.6 | 5.85 | CCCCC[C@@H](/C=C/[C@@H]1[C@@H](C/C=C\CCCC(=O)OC)[C@@H](OC(C)=O)C[C@H]1OC(C)=O)OC(C)=O |
| 65 | 4.97 | CCC(=O)CC[C@@H](/C=C/[C@@H]1[C@@H](C/C=C\CCCC(=O)OC)[C@@H](OC(C)=O)C[C@H]1OC(C)=O)OC(C)=O |
| 50.4 | 4.77 | CCC(=O)CC[C@@H](/C=C/[C@@H]1[C@@H](C/C=C\CCCC(=O)O)[C@@H](O)C[C@H]1OC(C)=O)OC(C)=O |

The next lines start with the compound.

| SMILES | inhibition [1] [%] | pIC50 [2] |
| --- | --- | --- |
| CCC(=O)CC[C@H](O)/C=C/[C@@H]1[C@@H](C/C=C\CCCC(=O)O)[C@@H](O)C[C@H]1O | 10.1 | – |
| CCC(O)CC[C@H](O)/C=C/[C@@H]1[C@@H](C/C=C\CCCC(=O)O)[C@@H](O)C[C@H]1O (stereo partly specified) | -3.93 | – |
| CCC(CC[C@@H](/C=C/[C@@H]1[C@@H](C/C=C\CCCC(=O)OC)[C@@H](OC(=O)[C@](OC)(c2ccccc2)C(F)(F)F)C[C@H]1OC(C)=O)OC(=O)[C@](OC)(c1ccccc1)C(F)(F)F)OC(C)=O (stereo partly specified) | 58 | 5.44 |
| CCC(CC[C@H](O)/C=C/[C@@H]1[C@@H](C/C=C\CCCC(=O)OC)[C@@H](O)C[C@H]1OC(C)=O)OC(C)=O (stereo partly specified) | -6.05 | – |
| CCC(CC[C@@H](/C=C/[C@@H]1[C@@H](C/C=C\CCCC(=O)OC)[C@@H](OC(=O)[C@@](OC)(c2ccccc2)C(F)(F)F)C[C@H]1OC(C)=O)OC(=O)[C@@](OC)(c1ccccc1)C(F)(F)F)OC(C)=O (stereo partly specified) | 51.1 | 5.23 |
| CCCCC[C@@H](/C=C/[C@@H]1[C@@H](CCCCCCC(=O)OC)[C@@H](O)C[C@H]1OC(C)=O)OC(C)=O | 41.7 | – |
| CCC(=O)CC[C@H](O)/C=C/[C@@H]1[C@@H](C/C=C\CCCC(=O)O)[C@@H](O)C[C@H]1OC(C)=O | 26 | – |
| CCC(=O)CC[C@H](O)/C=C/[C@@H]1[C@@H](C/C=C\CCCC(=O)OC)[C@@H](O)C[C@H]1OC(C)=O | 21.9 | – |
| CCCCC[C@@H](/C=C/[C@@H]1[C@@H](C/C=C\CCCC(=O)OC)[C@@H](O)C[C@H]1OC(C)=O)OC(C)=O | 71.9 | 5.26 |
| CCC(CC[C@H](O)/C=C/[C@@H]1[C@@H](C/C=C\CCCC(=O)O)[C@@H](O)C[C@H]1OC(C)=O)OC(C)=O (stereo partly specified) | 3.12 | – |
| CCCCC[C@@H](/C=C/[C@@H]1[C@@H](C/C=C\CCCC(=O)OC)[C@@H](OC(C)=O)C[C@H]1O)OC(C)=O | 74.7 | 5.33 |
| CCCCC[C@@H](/C=C/[C@@H]1[C@@H](/C=C/CCCCC(=O)OC)[C@@H](O)C[C@H]1OC(C)=O)OC(C)=O | 57.3 | 5.14 |
| CCC(CC[C@@H](/C=C/[C@@H]1[C@@H](C/C=C\CCCC(=O)OC)[C@@H](OC(C)=O)C[C@H]1OC(C)=O)OC(=O)[C@@](OC)(c1ccccc1)C(F)(F)F)OC(C)=O (stereo partly specified) | 15.1 | – |
| CCC(CC[C@@H](/C=C/[C@@H]1[C@@H](C/C=C\CCCC(=O)OC)[C@@H](OC(C)=O)C[C@H]1OC(C)=O)OC(=O)[C@](OC)(c1ccccc1)C(F)(F)F)OC(C)=O (stereo partly specified) | 28.4 | – |
